# Experimental data published in the EternaBench riboswitch data.
# System: MS2 coat protein
# Test: apparent Kd, MS2 coat protein; higher = weaker binding; RNA-MaP array; FMN 200 µM where present
# Procedure, shortened: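 SNAP-549-labelled MS2 coat protein, doubled from 0.7 or 1.5 nM to 3 µM, was titrated over designs transcribed by stalled E. coli RNA polymerase on Illumina sequencing-chip clusters. Titrations were run without and then with constant ligand in 100 mM Tris-HCl pH 7.5, 80 mM KCl, 4 mM MgCl2, BSA, DTT, yeast tRNA and Tween-20. The apparent Kd is the median of filtered per-cluster fits to green signal normalised to red-channel RNA signal and control-cluster median Fmax.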
# [1] = designed as: ON switch for flavin mononucleotide, no ligand
# [2] = ligand present: flavin mononucleotide, designed as: ON switch for flavin mononucleotide
# [3] = designed as: OFF switch for flavin mononucleotide, no ligand
# [4] = ligand present: flavin mononucleotide, designed as: OFF switch for flavin mononucleotide
Sequence,apparent Kd [1] [nM],apparent Kd [2] [nM],apparent Kd [3] [nM],apparent Kd [4] [nM]
AUUUAUGGCCAGAAGGACAUGAGGAUCACCCAUGUAGGAUAUGGACGAUUUUGCUCGGCGGUUUGUUAAGGAAGCACCGGUGGU,14.3,7.23,–,–
CAGUAGAUCCGAGGAUAUACAAUCCGGAAACGGUACAUGAGGAUCACCCAUGUAGAAGGCGGAUCUACAGGUACUAAAGUACCA,–,–,5.77,7.65
UAUUUAUAGCAAGGAUAUGAUUAUUAUUAUUUAUCAGAAGGUGCACAUGAGGAUCACCCAUGUUUUAUAUAUAAUAAUUUAAUU,–,–,113,30.6
GGAAAUCAUGUAGGAUAUGCAUGGCGAAGCUACGCAGAAGGACAUGAGGAUCACCCAUGUUAUAGCGUCCGAGUAAGGAUGCAA,–,–,42.1,123
CGAGCUGCUGUGAGGAUAUACCUAUGGAUACAUGGGUAGAAGGCACAUGAGGAUCACCCAUGUCCUGCAGCUCG,–,–,43.2,273
GUCAGCUCGUGAGGAUAUACAACACUGCUUCGGCAGUGUAUUAAUAUCACAUGAGGAUCACCCAUGUAGAAGGCACGAGCUGAU,–,–,5.07,5.81
CCACGGUAUGUAGGAUAUGCAUAGCAUUGCUAUGCAGAAGGACAUGAGGAUCACCCAUGUAUGUAUUCCAUACUAAUCCCGUGC,–,–,6.42,6.37
AUACAUGAGGAUCACCCAUGUAAUUAAUUAAUUAAUAAGAUCUAGGAUAUCAGCUCGAAUAGAGCUGAGAAGGAGAUCACAUGU,23,14.4,–,–
ACUUACUGAGGAUAUACAUAGAUUUACAUGAGGAUCACCCAUGUUCCUCUAUGUAUAAAUGUAGAAGGCAGAAGAA,–,–,16.6,59.1
UGUUGUAUUACAGGAUAUCUAGUAGUUUUAUUUAGAGAAGGGUAUUCACAUGAGGAUCACCCAUGUAUAUACGAGGAAGUUGUG,38.9,40,–,–
AGUAGAUCAGGAUAUACGUAAAUGGUAAUUAUGUAACUUCUACAUGAGGAUCACCCAUGUAGAAGGGAUCUACA,–,–,13.6,13.4
GAUAUUUUUUGAGGAUAUUCAUACACUGUAUACGGAGAAGGCAAACAAUCAUGAGGACAUGAGGAUCACCCAUGUUGUGACCAU,19.5,13.5,–,–
UUGUAACGAUUAGGAUAUUAUUAAUAGAACUUUAUGAUAUACAUGAGGAUCACCCAUGUUACUUUUAAGAAGGAAUCGUAUUAU,–,–,24.4,18.3
UCAUGAUGGAAGAAGGGAGUCGUGCAUAACAACUCAGGAUAUUUCACAUGAGGAUCACCCAUGUCGAAGUAACAAUGUUGAUUA,–,–,15.9,28
GUCAUCACAUGAGGAUAUGCUCGGGUUUCCCGAGCAGAAGGCAUGGCAUACAUGAGGAUCACCCAUGUUGACAUUAAGAUUGUA,10.3,6.73,–,–
GGUGGACAUGAGGAUCACCCAUGUGAGGAUAUCGGCCGGCUAGUGGCGGCUGGCUUCUCGAGAAGGCGCAUAGU,–,–,47.2,62.9
GCGUAUUAGGUGUAGCUAGUCAUUCAAGAAGGGUGAAGAACAUGAGGAUCACCCAUGUAGUUUAUACAGGAUAUUGAUAUACGC,528,235,–,–
GCGUUUUAUGCAGGAUAUUGUAAUUUAUUACUACAAGAAGGGCAAUACAUGAGGAUCACCCAUGUCAGCAUGGUAUUAAAGUUC,–,–,37.6,42.8
CGGCGGAAGCAGAAGGCAUGAACGGACAUGAGGAUCACCCAUGUUGGAAACUCAUGCCCGAAAGAUGAGGAUAUGCGUCCGGGU,–,–,71.7,18.5
GGUGAAGCAGGAUAUGUGCCAAUAUACAUGAGGAUCACCCAUGUCAUGUAGGAACUGCGUAUAGAAGGGCUUCACC,–,–,37.6,63.5
UGUGUGUGGGCAGGAUAUGCAUGAAGAUGUAUGAUGUAGUGUGAUGUAACAUGAGGAUCACCCAUGUAGAAGGGCCGGUGUGUG,–,–,116,139
CAGCGGGCAGGAUAUGCACCUUGAGACAAAUGUCUGUCCGGACAUGAGGAUCACCCAUGUAGAAGGGCCACGGA,–,–,55.4,44.5
AAGCUGCGCCAGAAGGGACCGACAUGAGGAUCACCCAUGUCCACAAGAGUCAGGAUAUGGCGUGGAGGCUCGUUUAAGUCCAGG,11.1,5.19,–,–
UGAGCCUCGUGAGGAUAUACAUGAGGAUCACCCAUGUAAAUGGAAUAACGGAGGAAACUCCGAAUGUAGAAGGCACGAGGCUCA,–,–,81.3,840
GAUCCACAUGAGGAUCACCCAUGUGAGGAUAUGAUACUAUGUACUUCGGUACAUAGUAUCAGAAGGCACAUUGA,–,–,114,65.9
GCAUGCGUUCGAGGAUAUCGGUGAGAAACGGAACGAGAAGGCGAUAGAAUGUCUCAUCUUAUGAACAUGAGGAUCACCCAUGUA,32.7,31.6,–,–
UGUCGGAGCAGAGGAUAUUACAUGAGGAUCACCCAUGUAUGAACCAAUAGCUGGAAACAGCAAUGUAAGAAGGCUGCUUCGACA,–,–,12.4,145
